Measured values reported in ChEMBL document CHEMBL4396885, “Thioether-based 2-aminobenzamide derivatives: Novel HDAC inhibitors with potent in vitro and in vivo antitumor activity” (Eur J Med Chem, 2019).

Assays:
A549 [1] = test: Induction of apoptosis in human A549 cells assessed as viable cells at 1 uM after 48 hrs by Annexin V-FITC/propidium iodide staining based flow cytometry (reference value: 98%); format: functional; conditions: A549, 48 h, read-out: Activity
Outline: (§1)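 A549 seeded 4×10⁶ cells/well, dosed after 12 h with compound at various concentrations, harvested after 48 h. Resuspended in annexin-binding buffer, stained with Annexin V-FITC and propidium iodide for 15 min in the dark, analysed by flow cytometry; means of three separate experiments.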

A549 [2] = test: Antiproliferative activity against human A549 cells assessed as growth inhibition at 2 uM after 72 hrs by CCK-8 assay relative to control; format: functional; conditions: A549, 72 h, read-out: GI
A549 [3] = test: Antiproliferative activity against human A549 cells assessed as growth inhibition at 8 uM after 72 hrs by CCK-8 assay relative to control; format: functional; conditions: A549, 72 h, read-out: GI
A-375 [4] = test: Antiproliferative activity against human A375 cells assessed as growth inhibition at 2 uM after 72 hrs by CCK-8 assay relative to control; format: functional; conditions: A-375, 72 h, read-out: GI
A-375 [5] = test: Antiproliferative activity against human A375 cells assessed as growth inhibition at 8 uM after 72 hrs by CCK-8 assay relative to control; format: functional; conditions: A-375, 72 h, read-out: GI
SMMC-7721 [6] = test: Antiproliferative activity against human SMMC7721 cells assessed as growth inhibition at 2 uM after 72 hrs by CCK-8 assay relative to control; format: functional; conditions: SMMC-7721, 72 h, read-out: GI
SMMC-7721 [7] = test: Antiproliferative activity against human SMMC7721 cells assessed as growth inhibition at 8 uM after 72 hrs by CCK-8 assay relative to control; format: functional; conditions: SMMC-7721, 72 h, read-out: GI
HCT-116 [8] = test: Antiproliferative activity against human HCT116 cells assessed as growth inhibition at 2 uM after 72 hrs by CCK-8 assay relative to control; format: functional; conditions: HCT-116, 72 h, read-out: GI
HCT-116 [9] = test: Antiproliferative activity against human HCT116 cells assessed as growth inhibition at 8 uM after 72 hrs by CCK-8 assay relative to control; format: functional; conditions: HCT-116, 72 h, read-out: GI
HeLa [10] = test: Antiproliferative activity against human HeLa cells assessed as growth inhibition at 2 uM after 72 hrs by CCK-8 assay relative to control; format: functional; conditions: read-out: GI
HeLa [11] = test: Antiproliferative activity against human HeLa cells assessed as growth inhibition at 8 uM after 72 hrs by CCK-8 assay relative to control; format: functional; conditions: read-out: GI
A549 [12] = test: Antiproliferative activity against human A549 cells assessed as decrease in cell viability after 72 hrs by CCK-8 assay; format: functional, cell-based; conditions: A549, 72 h
Outline: (§2)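 Cells grown to 70–85% confluence (A375, A549, HCT116 in RPMI1640; HeLa, SMMC7721 in DMEM; 10% FBS, 37 °C, 5% CO2), seeded 4000/well, dosed after 12 h across a concentration range, incubated 72 h, then CCK-8 for 1 h; absorbance at 450 nm. IC50 as mean ± SD of three separate experiments.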

A-375 [13] = test: Antiproliferative activity against human A375 cells assessed as decrease in cell viability after 72 hrs by CCK-8 assay; format: functional, cell-based; conditions: A-375, 72 h; outline: as §2
SMMC-7721 [14] = test: Antiproliferative activity against human SMMC7721 cells assessed as decrease in cell viability after 72 hrs by CCK-8 assay; format: functional, cell-based; conditions: SMMC-7721, 72 h; outline: as §2
HCT-116 [15] = test: Antiproliferative activity against human HCT116 cells assessed as decrease in cell viability after 72 hrs by CCK-8 assay; format: functional, cell-based; conditions: HCT-116, 72 h; outline: as §2
HeLa [16] = test: Antiproliferative activity against human HeLa cells assessed as decrease in cell viability after 72 hrs by CCK-8 assay; format: functional, cell-based; outline: as §2
A549 [17] = test: Cell cycle arrest in human A549 cells assessed as accumulation of cells at G0/G1 phase at 0.5 uM after 48 hrs by propidium iodide staining-based flow cytometry (reference value: 73.35%); format: functional
A549 [18] = test: Induction of apoptosis in human A549 cells assessed as viable cells at 0.5 uM after 48 hrs by Annexin V-FITC/propidium iodide staining based flow cytometry (reference value: 98%); format: functional; conditions: A549, 48 h, read-out: Activity; outline: as §1
A549 [19] = test: Induction of apoptosis in human A549 cells assessed as early apoptotic cells at 0.5 uM after 48 hrs by Annexin V-FITC/propidium iodide staining based flow cytometry (reference value: 1.19%); format: functional; outline: as §1
A549 [20] = test: Induction of apoptosis in human A549 cells assessed as late apoptotic cells at 0.5 uM after 48 hrs by Annexin V-FITC/propidium iodide staining based flow cytometry (reference value: 0.637%); format: functional; outline: as §1
A549 [21] = test: Induction of apoptosis in human A549 cells assessed as necrotic cells at 0.5 uM after 48 hrs by Annexin V-FITC/propidium iodide staining based flow cytometry (reference value: 0.135%); format: functional; outline: as §1
A549 [22] = test: Induction of apoptosis in human A549 cells assessed as early apoptotic cells at 1 uM after 48 hrs by Annexin V-FITC/propidium iodide staining based flow cytometry (reference value: 1.19%); format: functional; outline: as §1
A549 [23] = test: Induction of apoptosis in human A549 cells assessed as late apoptotic cells at 1 uM after 48 hrs by Annexin V-FITC/propidium iodide staining based flow cytometry (reference value: 0.637%); format: functional; outline: as §1
A549 [24] = test: Induction of apoptosis in human A549 cells assessed as necrotic cells at 1 uM after 48 hrs by Annexin V-FITC/propidium iodide staining based flow cytometry (reference value: 0.135%); format: functional; outline: as §1
A549 [25] = test: Induction of apoptosis in human A549 cells assessed as viable cells at 2 uM after 48 hrs by Annexin V-FITC/propidium iodide staining based flow cytometry (reference value: 98%); format: functional; conditions: A549, 48 h, read-out: Activity; outline: as §1
A549 [26] = test: Induction of apoptosis in human A549 cells assessed as early apoptotic cells at 2 uM after 48 hrs by Annexin V-FITC/propidium iodide staining based flow cytometry (reference value: 1.19%); format: functional; outline: as §1
A549 [27] = test: Induction of apoptosis in human A549 cells assessed as late apoptotic cells at 2 uM after 48 hrs by Annexin V-FITC/propidium iodide staining based flow cytometry (reference value: 0.637%); format: functional; outline: as §1
A549 [28] = test: Induction of apoptosis in human A549 cells assessed as necrotic cells at 2 uM after 48 hrs by Annexin V-FITC/propidium iodide staining based flow cytometry (reference value: 0.135%); format: functional; outline: as §1
A549 [29] = test: Cell cycle arrest in human A549 cells assessed as accumulation of cells at S phase at 0.5 uM after 48 hrs by propidium iodide staining-based flow cytometry (reference value: 12.83%); format: functional
A549 [30] = test: Cell cycle arrest in human A549 cells assessed as accumulation of cells at G2/M phase at 0.5 uM after 48 hrs by propidium iodide staining-based flow cytometry (reference value: 13.62%); format: functional
A549 [31] = test: Cell cycle arrest in human A549 cells assessed as accumulation of cells at G0/G1 phase at 1 uM after 48 hrs by propidium iodide staining-based flow cytometry (reference value: 73.35%); format: functional
A549 [32] = test: Cell cycle arrest in human A549 cells assessed as accumulation of cells at S phase at 1 uM after 48 hrs by propidium iodide staining-based flow cytometry (reference value: 12.83%); format: functional
A549 [33] = test: Cell cycle arrest in human A549 cells assessed as accumulation of cells at G2/M phase at 1 uM after 48 hrs by propidium iodide staining-based flow cytometry (reference value: 13.62%); format: functional
A549 [34] = test: Cell cycle arrest in human A549 cells assessed as accumulation of cells at G0/G1 phase at 2 uM after 48 hrs by propidium iodide staining-based flow cytometry (reference value: 73.35%); format: functional
A549 [35] = test: Cell cycle arrest in human A549 cells assessed as accumulation of cells at S phase at 2 uM after 48 hrs by propidium iodide staining-based flow cytometry (reference value: 12.83%); format: functional
A549 [36] = test: Cell cycle arrest in human A549 cells assessed as accumulation of cells at G2/M phase at 2 uM after 48 hrs by propidium iodide staining-based flow cytometry (reference value: 13.62%); format: functional
A549 [37] = test: Antitumor activity against human A549 cells xenografted in Balb/c nude mouse assessed as tumor growth inhibition at 25 mg/kg, ip administered twice per day for 21 days relative to control; format: functional; conditions: 504 h, read-out: TGI
Outline: (§3)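 Female BALB/c nude mice, 5–6 weeks, implanted s.c. in right axilla with 3×10⁶ A549 cells; randomized at ~95 mm³ tumor volume, 4 per group. Dosed ip 25 mg/kg twice daily for 21 days; vehicle controls got DMA & 5% Solutol HS-15 (5:95). Tumor size (V=length×width²/2) and body weight measured every 3 days; TGI from volume change relative to control.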

[38] = Toxicity against nude Balb/c mouse xenografted with human A549 cells assessed as no change in body weight at 25 mg/kg, ip administered twice per day for 21 days and measured every 3 days during compound dosing; format: organism-based; conditions: in vivo; outline: as §3
[39] = Half life in ICR mouse at 4 mg/kg, iv after 0.08 to 24 hrs by LC-MS/MS analysis; format: ADME, organism-based; conditions: in vivo
Outline: (§4)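 Male ICR mice (29.7~37.4 g), single iv dose 4 mg/kg in DMSO:40% SBE-β-CD 20:80 (v/v). Retro-orbital blood at 0.08–24 h into EDTA-K2 tubes; plasma protein-precipitated with acetonitrile containing internal standards, analysed by LC-MS/MS; n=3 per time point; noncompartmental analysis.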

[40] = Clearance in ICR mouse at 4 mg/kg, iv after 0.08 to 24 hrs by LC-MS/MS analysis; format: ADME, organism-based; conditions: in vivo; outline: as §4
[41] = Volume of distribution at steady state n ICR mouse at 4 mg/kg, iv after 0.08 to 24 hrs by LC-MS/MS analysis; format: ADME, organism-based; conditions: in vivo, read-out: Vdss; outline: as §4

| SMILES | viability at 1 µM (A549 [1]) | inhibition of growth at 2 µM (A549 [2]) | inhibition of growth at 8 µM (A549 [3]) | inhibition of growth at 2 µM (A-375 [4]) | inhibition of growth at 8 µM (A-375 [5]) | inhibition of growth at 2 µM (SMMC-7721 [6]) | inhibition of growth at 8 µM (SMMC-7721 [7]) | inhibition of growth at 2 µM (HCT-116 [8]) | inhibition of growth at 8 µM (HCT-116 [9]) | inhibition of growth at 2 µM (HeLa [10]) | inhibition of growth at 8 µM (HeLa [11]) | IC50 (A549 [12]) | IC50 (A-375 [13]) | IC50 (SMMC-7721 [14]) | IC50 (HCT-116 [15]) | IC50 (HeLa [16]) | Activity (A549 [17]) | viability at 0.5 µM (A549 [18]) | Activity (A549 [19]) | Activity (A549 [20]) | further results |
| --- | --- | --- | --- | --- | --- | --- | --- | --- | --- | --- | --- | --- | --- | --- | --- | --- | --- | --- | --- | --- | --- |
| CC(=O)Nc1ccc(C(=O)Nc2ccccc2N)cc1 [TACEDINALINE] | 89.7% | 23.5% | 29.1% | 12.8% | 46.4% | 23.5% | 29.1% | 13% | 44% | 23.5% | 29.1% | 16.4 µM | 9.64 µM | 14.1 µM | 6.39 µM | 13.4 µM | 76.99% | 92.4% | 1.17% | 1.86% | Activity (A549 [21]): 4.6%; Activity (A549 [22]): 3.92%; Activity (A549 [23]): 5.87%; Activity (A549 [24]): 0.521%; viability at 2 µM (A549 [25]): 83.3%; Activity (A549 [26]): 3.68%; Activity (A549 [27]): 9.92%; Activity (A549 [28]): 3.15%; Activity (A549 [29]): 7.64%; Activity (A549 [30]): 15.37%; Activity (A549 [31]): 75.86%; Activity (A549 [32]): 6.73%; Activity (A549 [33]): 17.41%; Activity (A549 [34]): 77.38%; Activity (A549 [35]): 7.37%; Activity (A549 [36]): 15.25%; inhibition in vivo at 25 mg/kg (A549 [37]): 46.8%; Activity [38]: Non-Toxic |
| Nc1ccccc1NC(=O)c1ccc(COc2ccc(F)cc2)cc1 | – | – | – | – | – | – | – | – | – | – | – | – | – | – | – | – | – | – | – | – | half-life [39]: 33.6 min; clearance [40]: 118 mL/min/kg; Vd [41]: 2.33 L/kg |
| Nc1ccc(F)cc1NC(=O)c1ccc(CNC(=O)/C=C/c2cccnc2)cc1 | 89% | 21.9% | 85.6% | 56.5% | 71.7% | 56.5% | 71.7% | 61.1% | 87.4% | 20.6% | 34.2% | 6.81 µM | 4.77 µM | 8.63 µM | 1.57 µM | 3.42 µM | 75.24% | 96.5% | 2.17% | 0.898% | Activity (A549 [21]): 0.455%; Activity (A549 [22]): 1.01%; Activity (A549 [23]): 5.25%; Activity (A549 [24]): 4.71%; viability at 2 µM (A549 [25]): 91%; Activity (A549 [26]): 3.97%; Activity (A549 [27]): 4.14%; Activity (A549 [28]): 0.881%; Activity (A549 [29]): 6.97%; Activity (A549 [30]): 17.79%; Activity (A549 [31]): 74.07%; Activity (A549 [32]): 7.26%; Activity (A549 [33]): 18.67%; Activity (A549 [34]): 75.53%; Activity (A549 [35]): 9.43%; Activity (A549 [36]): 15.04% |
